Activity calls are given as the source filed them. The calls are words filed in the database; no cut-off is given here.
Assays:
[1] = Antiproliferative activity against RET C634R mutant oncogene-transformed mouse NIH3T3MEN2A after 72 hrs; format: functional
Method in brief: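 Cells kept at 37 °C in 10% CO2 in DMEM. NIH3T3MEN2A were grown with 5% serum; parental NIH3T3 and NIH3T3H-RAS with 10% calf serum. Compounds were dissolved in DMSO and diluted in medium to 0.5% solvent final.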

[2] = test system: NIH3T3MEN2A; experiment: Reversion of RET C634R mutant oncogene-transformed morphologic phenotype of mouse NIH3T3MEN2A cells at 10 uM after 72 hrs; format: functional, cell-based
[3] = test system: NIH3T3; experiment: Antiproliferative activity against H-RAS transformed mouse NIH3T3 cells after 72 hrs; conditions: NIH3T3, 72 h
[4] = test system: NIH3T3; experiment: Antiproliferative activity against mouse NIH3T3 after 72 hrs; conditions: NIH3T3, 72 h
[5] = target: T1, Proto-oncogene tyrosine-protein kinase receptor Ret (Homo sapiens, UniProt P07949); experiment: Inhibition of RET in mouse NIH3T3MEN2A cells up to 3 uM; format: cell-based
T1 sequence (P07949 whole entry): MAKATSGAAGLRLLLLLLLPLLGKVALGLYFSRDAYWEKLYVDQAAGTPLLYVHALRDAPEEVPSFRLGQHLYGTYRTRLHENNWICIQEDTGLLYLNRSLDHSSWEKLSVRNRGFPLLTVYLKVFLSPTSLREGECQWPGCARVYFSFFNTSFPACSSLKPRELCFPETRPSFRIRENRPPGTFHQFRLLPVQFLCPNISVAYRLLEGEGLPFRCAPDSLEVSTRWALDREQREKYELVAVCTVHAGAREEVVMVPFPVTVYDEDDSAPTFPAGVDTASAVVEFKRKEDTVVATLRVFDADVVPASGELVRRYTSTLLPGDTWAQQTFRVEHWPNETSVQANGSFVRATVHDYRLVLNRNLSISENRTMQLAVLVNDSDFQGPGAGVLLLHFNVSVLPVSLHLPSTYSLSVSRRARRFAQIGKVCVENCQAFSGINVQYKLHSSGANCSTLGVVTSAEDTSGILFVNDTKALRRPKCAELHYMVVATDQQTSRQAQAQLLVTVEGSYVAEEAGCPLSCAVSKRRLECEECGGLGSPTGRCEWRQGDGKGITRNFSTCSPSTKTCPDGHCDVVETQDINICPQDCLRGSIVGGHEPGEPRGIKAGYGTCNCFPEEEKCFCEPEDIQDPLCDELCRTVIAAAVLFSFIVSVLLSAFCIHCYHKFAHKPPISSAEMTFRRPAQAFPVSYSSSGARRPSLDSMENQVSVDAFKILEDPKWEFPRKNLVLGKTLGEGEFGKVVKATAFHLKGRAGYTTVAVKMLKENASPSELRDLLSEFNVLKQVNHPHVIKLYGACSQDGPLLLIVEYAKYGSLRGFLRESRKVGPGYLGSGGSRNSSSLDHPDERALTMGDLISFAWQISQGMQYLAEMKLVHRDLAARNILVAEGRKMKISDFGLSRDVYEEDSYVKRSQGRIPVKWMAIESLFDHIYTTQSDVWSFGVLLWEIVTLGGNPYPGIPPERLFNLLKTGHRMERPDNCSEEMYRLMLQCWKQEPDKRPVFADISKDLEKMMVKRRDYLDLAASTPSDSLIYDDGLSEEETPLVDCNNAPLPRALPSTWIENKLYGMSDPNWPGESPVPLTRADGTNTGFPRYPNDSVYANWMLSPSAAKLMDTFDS
Method in brief: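 NIH3T3MEN2A cells (DMEM with 5% serum, 37 °C, 10% CO2) were exposed to vehicle or a range of concentrations for 24 h, with DMSO at 0.5% final. Whole-cell lysates were Western blotted for Ret autophosphorylation with anti-pTyr (4G10) and anti-pRet-Tyr1062 antibodies, and Ret protein expression was also probed.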

[6] = target: T1, Proto-oncogene tyrosine-protein kinase receptor Ret; experiment: Inhibition of RET in mouse NIH3T3MEN2A cells; format: cell-based

**Q.** Which IC50 [1] does the source give for `COc1cc2c(cc1OC)/C(=C\c1ccc(NC(=O)Nc3ccc(F)cc3)cc1)C(=O)N2` here?
**A.** The IC50 was 6.1 µM.

**Q.** What about the Activity [2] of the same molecule?
**A.** Its Activity is “inactive”.

**Q.** With `COc1cc2c(cc1OC)N(C)C(=O)/C2=C/c1ccc(NC(=O)Nc2ccccc2)cc1` as the molecule, how does the IC50 [3] read?
**A.** The IC50 was 5.4 µM.

**Q.** What about the IC50 [4] of the same molecule?
**A.** The IC50 was 6.6 µM.

**Q.** What about the IC50 [1] of the same molecule?
**A.** Its IC50 is 4.1 µM.

**Q.** And the Activity [5]?
**A.** Its Activity is “inactive”.

**Q.** What about the Activity [2] of the same molecule?
**A.** Its Activity is “Active”.

**Q.** For `COc1cc2c(cc1OC)/C(=C\c1ccc(NC(=O)Nc3ccncc3)cc1)C(=O)N2`, which IC50 [1] is on record?
**A.** The IC50 was 4.7 µM.

**Q.** And the Activity [2]?
**A.** The Activity was “inactive”.

**Q.** Which results are given for `O=C(Nc1ccccc1)Nc1ccc(/C=C2/C(=O)Nc3ccccc32)cc1`?
**A.** IC50 [1]: 10 µM; Activity [2]: inactive

**Q.** What does the source list for `COc1cc2c(cc1OC)/C(=C\c1ccc(C(=O)Nc3ccccc3)cc1)C(=O)N2`?
**A.** IC50 [1]: 12.2 µM; Activity [2]: inactive

**Q.** Which IC50 [6] does the source give for `COc1cc2c(cc1OC)/C(=C\c1ccc(O)cc1)C(=O)N2` here?
**A.** The IC50 was 0.17 µM.

**Q.** And the IC50 [3]?
**A.** The IC50 was 19.7 µM.

**Q.** What about the IC50 [4] of the same molecule?
**A.** Its IC50 is 16.3 µM.

**Q.** And the IC50 [1]?
**A.** The IC50 was 3.6 µM.

**Q.** What about the Activity [2] of the same molecule?
**A.** Its Activity is “Active”.

**Q.** What does the source list for `COc1cc2c(cc1OC)/C(=C\c1ccc(NC(=O)Nc3ccc4c(c3)OCO4)cc1)C(=O)N2`?
**A.** IC50 [1]: 19.4 µM; Activity [2]: inactive

**Q.** Which IC50 [3] does the source give for `COc1ccc(NC(=O)Nc2ccc(/C=C3/C(=O)Nc4cc(OC)c(OC)cc43)cc2)cc1` here?
**A.** The IC50 was 12.3 µM.

**Q.** And the IC50 [4]?
**A.** Its IC50 is 14.7 µM.

**Q.** What about the IC50 [1] of the same molecule?
**A.** Its IC50 is 3.6 µM.

**Q.** What about the Activity [2] of the same molecule?
**A.** Its Activity is “Active”.

**Q.** What does the source list for `COc1cc2c(cc1OC)/C(=C\c1ccc(NC(=O)N3CCN(C)CC3)cc1)C(=O)N2`?
**A.** IC50 [6]: > 3 µM; IC50 [1]: 15.8 µM; Activity [2]: Active

**Q.** What does the source list for `COc1cc2c(cc1OC)/C(=C\c1ccc(NC(=O)Nc3ccccc3)cc1)C(=O)N2`?
**A.** IC50 [3]: 8.7 µM; IC50 [4]: 14 µM; IC50 [1]: 4.6 µM; Activity [2]: Active

**Q.** For `COc1cc2c(cc1OC)/C(=C\c1ccc(NC(=O)Nc3ccc(N(C)C)cc3)cc1)C(=O)N2`, which IC50 [1] is on record?
**A.** The IC50 was greater than 40 µM.

**Q.** What about the Activity [2] of the same molecule?
**A.** Its Activity is “inactive”.

**Q.** Which results are given for `O=C(Nc1ccccc1)Nc1ccc(/C=C2\C(=O)N(O)c3ccccc32)cc1`?
**A.** IC50 [1]: 7.5 µM; Activity [2]: inactive

**Q.** Which results are given for `COc1cc2c(cc1OC)C(Cc1ccc(NC(=O)Nc3ccccc3)cc1)C(=O)N2` (stereo unspecified)?
**A.** IC50 [1]: 21.5 µM; Activity [2]: inactive

**Q.** Which results are given for `O=C(Nc1ccccc1)Nc1ccc(/C=C2\C(=O)Nc3ccccc32)cc1`?
**A.** IC50 [1]: > 40 µM; Activity [2]: inactive

**Q.** For `O=C(Nc1ccccc1)Nc1ccc(/C=C2\C(=O)Nc3ccc(Cl)cc32)cc1`, which IC50 [1] is on record?
**A.** Its IC50 is greater than 40 µM.

**Q.** And the Activity [2]?
**A.** The Activity was “inactive”.

— ChEMBL document CHEMBL1139977, “Synthesis and RET protein kinase inhibitory activity of 3-arylureidobenzylidene-indolin-2-ones” (Bioorg Med Chem Lett, 2007)
